# Results taken from article PMC9283305 (Nitric oxide : biology and chemistry, 2022).
# Like-named read-outs stand apart in the source and are kept apart here.
# Assays:
# [1] = cited from earlier work
# [2] = 37°C, 100 mM sodium phosphate, pH 7.4; cited from earlier work
# [3] = 37°C, 100 mM sodium phosphate, pH 7.4; cited from earlier work; remark: listed apart in the source
# [4] = Autoxidation of the ferrous-dioxygen; format: biochemical, human
# How it was run: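 Human Cygb WT and mutants were His-tagged, expressed in SoluBL21 cells and purified on Ni-NTA. Fe(II)-O2 was formed by excess dithionite reduction, then G25 gel filtration in aerobic buffer, mixed with prewarmed buffer at 37 °C and followed spectrally for 30–60 min. For two surface mutants, deoxy protein was made in a glovebox, desalted anaerobically and mixed 4:1 with O2-saturated buffer; read at 1 spectrum/s for 1000 s. At least triplicate; mean ± SD.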
# [5] = Nitrite reduction to NO by ferrous globins in the presence of excess dithionite; format: biochemical, human; details: for Nitrite reductase reaction rate constant: 37°C, 100 mM sodium phosphate, pH 7.4, excess dithionite
# How it was run: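 Ran in 100 mM sodium phosphate, pH 7.4, 37 °C, with 2.5 mM dithionite to keep heme ferrous and remove O2. Globin (2–10 μM) was mixed with nitrite, typically 1–10 mM, or 250 μM–2 mM for distal-His mutants. Spectra were read over 350–700 nm and fit single-exponential; rate constants came from the nitrite series. At least triplicate, with ≥2 protein batches; mean ± SD.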
# [6] = Oleic acid; format: binding, human; details: versus Cygb WT
# How it was run: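 Oleate was titrated into ferric distal-His mutant globins with imidazole present: 250 μM, or a series of imidazole levels. Difference spectra were taken by subtracting the initial spectrum. The absorbance difference at the wavelength of largest change was fit against oleate concentration to give an apparent KD. Buffer was 100 mM sodium phosphate, pH 7.4, 25 °C.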
# [7] = 37°C, 100 mM sodium phosphate, pH 7.4
# [8] = 37°C, 100 mM sodium phosphate, pH 7.4, decay fit to a two-exponential equation
molecule,measurement,setting,value
"zebrafish Cygb1: zebrafish cytoglobin 1, a five-coordinate native globin (protein, UniProt Q8UUR3 1-174, looked up) Cytoglobin-1: MEGDGGVQLTQSPDSLTEEDVCVIQDTWKPVYAERDNAGVAVLVRFFTNFPSAKQYFEHFRELQDPAEMQQNAQLKEHGQRVLNALNTLVENLRDADKLNTIFNQMGKSHALRHKVDPVYFKILAGVILEVLVEAFPQCFSPAEVQSSWSKLMGILYWQMNRVYAEVGWENSKK",Lipid binding,[1],do not show appreciable lipid binding
"Neuroglobin Wild-type: wild-type human neuroglobin (protein, UniProt Q9NPG2 1-151, looked up) Neuroglobin: MERPEPELIRQSWRAVSRSPLEHGTVLFARLFALEPDLLPLFQYNCRQFSSPEDCLSSPEFLDHIRKVMLVIDAAVTNVEDLSSLEEYLASLGRKHRAVGVKLSSFSTVGESLLYMLEKCLGPAFTPATRAAWSQLYGAVVQAMSRGWDGE",Autoxidation rate,[2],0.23 ± 0.03^b min^−1
same,Nitrite reductase reaction rate constant,[3],0.52 ± 0.19^d M^−1s^−1
"Neuroglobin H64W: human neuroglobin distal histidine His64(E7) to Trp mutant (protein, UniProt Q9NPG2 1-151, looked up, variant H64W) Neuroglobin: MERPEPELIRQSWRAVSRSPLEHGTVLFARLFALEPDLLPLFQYNCRQFSSPEDCLSSPEFLDWIRKVMLVIDAAVTNVEDLSSLEEYLASLGRKHRAVGVKLSSFSTVGESLLYMLEKCLGPAFTPATRAAWSQLYGAVVQAMSRGWDGE",Autoxidation rate,[2],0.076 ± 0.006^b min^−1
same,Nitrite reductase reaction rate constant,[3],7.6 ± 1.3^d M^−1s^−1
"Neuroglobin H64Q: human neuroglobin distal histidine His64(E7) to Gln mutant (protein, UniProt Q9NPG2 1-151, looked up, variant H64Q) Neuroglobin: MERPEPELIRQSWRAVSRSPLEHGTVLFARLFALEPDLLPLFQYNCRQFSSPEDCLSSPEFLDQIRKVMLVIDAAVTNVEDLSSLEEYLASLGRKHRAVGVKLSSFSTVGESLLYMLEKCLGPAFTPATRAAWSQLYGAVVQAMSRGWDGE",Autoxidation rate,[2],0.010 ± 0.002^b min^−1
same,Nitrite reductase reaction rate constant,[3],387 ± 21^d M^−1s^−1
"Neuroglobin H64A: human neuroglobin distal histidine His64(E7) to Ala mutant (protein, UniProt Q9NPG2 1-151, looked up, variant H64A) Neuroglobin: MERPEPELIRQSWRAVSRSPLEHGTVLFARLFALEPDLLPLFQYNCRQFSSPEDCLSSPEFLDAIRKVMLVIDAAVTNVEDLSSLEEYLASLGRKHRAVGVKLSSFSTVGESLLYMLEKCLGPAFTPATRAAWSQLYGAVVQAMSRGWDGE",Autoxidation rate,[2],0.066 ± 0.005^b min^−1
same,Nitrite reductase reaction rate constant,[3],1120 ± 140^d M^−1s^−1
"Neuroglobin H64L: His-tagged neuroglobin distal histidine His64(E7) to Leu mutant (protein, UniProt Q9NPG2 1-151, looked up, variant H64L) Neuroglobin: MERPEPELIRQSWRAVSRSPLEHGTVLFARLFALEPDLLPLFQYNCRQFSSPEDCLSSPEFLDLIRKVMLVIDAAVTNVEDLSSLEEYLASLGRKHRAVGVKLSSFSTVGESLLYMLEKCLGPAFTPATRAAWSQLYGAVVQAMSRGWDGE",Autoxidation rate,[4]; [7],0.010 ± 0.004 min⁻¹
same,Nitrite reductase reaction rate constant,[5],302 ± 55 M⁻¹ s⁻¹
"H81A: human cytoglobin distal histidine His81(E7) to Ala mutant (protein, UniProt Q8WWM9 1-190, looked up, variant H81A) Cytoglobin: MEKVPGEMEIERRERSEELSEAERKAVQAMWARLYANCEDVGVAILVRFFVNFPSAKQYFSQFKHMEDPLEMERSPQLRKAACRVMGALNTVVENLHDPDKVSSVLALVGKAHALKHKVEPVYFKILSGVILEVVAEEFASDFPPETQRAWAKLRGLIYSHVTAAYKEVGWVQQVPNATTPPATLPSSGP",Autoxidation rate,[4]; [7],0.094 ± 0.038 min⁻¹
same,Nitrite reductase reaction rate constant,[5],1100 ± 100 M⁻¹ s⁻¹
same,Nitrite reductase reaction rate constant,[5]; listed as His81Ala,up to 1100 M^−1s^−1
same,Fold increase in nitrite reduction rate constant versus Cygb WT,[5],up to 1000 fold
"K116E: human cytoglobin surface mutant Lys116 to Glu (protein, UniProt Q8WWM9 1-190, looked up, variant K116E) Cytoglobin: MEKVPGEMEIERRERSEELSEAERKAVQAMWARLYANCEDVGVAILVRFFVNFPSAKQYFSQFKHMEDPLEMERSPQLRKHACRVMGALNTVVENLHDPDKVSSVLALVGKAHALEHKVEPVYFKILSGVILEVVAEEFASDFPPETQRAWAKLRGLIYSHVTAAYKEVGWVQQVPNATTPPATLPSSGP",Autoxidation rate,[4]; [7],0.366 ± 0.057 min⁻¹
same,Nitrite reductase reaction rate constant,[5],0.65 ± 0.14 M⁻¹ s⁻¹
"R84E: human cytoglobin surface mutant Arg84 to Glu (protein, UniProt Q8WWM9 1-190, looked up, variant R84E) Cytoglobin: MEKVPGEMEIERRERSEELSEAERKAVQAMWARLYANCEDVGVAILVRFFVNFPSAKQYFSQFKHMEDPLEMERSPQLRKHACEVMGALNTVVENLHDPDKVSSVLALVGKAHALKHKVEPVYFKILSGVILEVVAEEFASDFPPETQRAWAKLRGLIYSHVTAAYKEVGWVQQVPNATTPPATLPSSGP",Autoxidation rate constant for the fast phase,[4]; [8],2.362 ± 0.359^c min^−1
same,Autoxidation rate constant for the slower phase,[4]; [8],0.303 ± 0.037 min⁻¹
same,Share of the autoxidation decay accounted for by the fast phase,"[4]; 37°C, 100 mM sodium phosphate, pH 7.4, two-exponential fit",73 ± 12%
same,Fold increase in autoxidation rate constant as compared to WT,[4]; versus WT cytoglobin,roughly 10 fold
same,Nitrite reductase reaction rate constant,[5],0.90 ± 0.30 M⁻¹ s⁻¹
"L108Q: human cytoglobin hydrophobic surface patch mutant Leu108 to Gln (protein, UniProt Q8WWM9 1-190, looked up, variant L108Q) Cytoglobin: MEKVPGEMEIERRERSEELSEAERKAVQAMWARLYANCEDVGVAILVRFFVNFPSAKQYFSQFKHMEDPLEMERSPQLRKHACRVMGALNTVVENLHDPDKVSSVLAQVGKAHALKHKVEPVYFKILSGVILEVVAEEFASDFPPETQRAWAKLRGLIYSHVTAAYKEVGWVQQVPNATTPPATLPSSGP",Autoxidation rate,[4]; [7],0.116 ± 0.051 min⁻¹
same,Nitrite reductase reaction rate constant,[5],0.66 ± 0.18 M⁻¹ s⁻¹
"H81W: human cytoglobin distal histidine His81(E7) to Trp mutant (protein, UniProt Q8WWM9 1-190, looked up, variant H81W) Cytoglobin: MEKVPGEMEIERRERSEELSEAERKAVQAMWARLYANCEDVGVAILVRFFVNFPSAKQYFSQFKHMEDPLEMERSPQLRKWACRVMGALNTVVENLHDPDKVSSVLALVGKAHALKHKVEPVYFKILSGVILEVVAEEFASDFPPETQRAWAKLRGLIYSHVTAAYKEVGWVQQVPNATTPPATLPSSGP",Autoxidation rate,[4]; [7],0.135 ± 0.034 min⁻¹
same,Nitrite reductase reaction rate constant,[5],10.7 ± 2.1 M⁻¹ s⁻¹
"V105Y: human cytoglobin hydrophobic surface patch mutant Val105 to Tyr (protein, UniProt Q8WWM9 1-190, looked up, variant V105Y) Cytoglobin: MEKVPGEMEIERRERSEELSEAERKAVQAMWARLYANCEDVGVAILVRFFVNFPSAKQYFSQFKHMEDPLEMERSPQLRKHACRVMGALNTVVENLHDPDKVSSYLALVGKAHALKHKVEPVYFKILSGVILEVVAEEFASDFPPETQRAWAKLRGLIYSHVTAAYKEVGWVQQVPNATTPPATLPSSGP",Autoxidation rate,[4]; [7],0.107 ± 0.018 min⁻¹
same,Nitrite reductase reaction rate constant,[5],3.76 ± 0.85 M⁻¹ s⁻¹
same,Fold increase in nitrite reduction rate constant versus Cygb WT,[5],3 fold
"T91D: human cytoglobin mutant Thr91 to Asp (protein, UniProt Q8WWM9 1-190, looked up, variant T91D) Cytoglobin: MEKVPGEMEIERRERSEELSEAERKAVQAMWARLYANCEDVGVAILVRFFVNFPSAKQYFSQFKHMEDPLEMERSPQLRKHACRVMGALNDVVENLHDPDKVSSVLALVGKAHALKHKVEPVYFKILSGVILEVVAEEFASDFPPETQRAWAKLRGLIYSHVTAAYKEVGWVQQVPNATTPPATLPSSGP",Autoxidation rate,[4]; [7],0.062 ± 0.005 min⁻¹
same,Nitrite reductase reaction rate constant,[5],1.24 ± 0.18 M⁻¹ s⁻¹
"H81L: human cytoglobin distal histidine His81(E7) to Leu mutant (protein, UniProt Q8WWM9 1-190, looked up, variant H81L) Cytoglobin: MEKVPGEMEIERRERSEELSEAERKAVQAMWARLYANCEDVGVAILVRFFVNFPSAKQYFSQFKHMEDPLEMERSPQLRKLACRVMGALNTVVENLHDPDKVSSVLALVGKAHALKHKVEPVYFKILSGVILEVVAEEFASDFPPETQRAWAKLRGLIYSHVTAAYKEVGWVQQVPNATTPPATLPSSGP",Autoxidation rate,[4]; [7],0.314 ± 0.043 min⁻¹
same,Nitrite reductase reaction rate constant,[5],76 ± 16 M⁻¹ s⁻¹
same,Nitrite reduction rate relative to Ngb H64L,[5]; relative to the Ngb H64L rate,about 25%
same,Fold increase in oleic acid KD versus WT,[6],4 fold
